Assay [1] has as its target T1, Plasminogen (Bos taurus, UniProt P06868). Description: Inhibition of plasmin with Val-L-Leu-L-lysine-p-nitroanilide; Not significantly active. The gist of the method:
(§1)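 Bovine plasma plasmin (6.24 mg/mL stock) in 0.45 M Tris pH 8.0 with 0.011 M NaCl, preincubated ± inhibitor 2.5 min at 37 °C. Reaction started with D-Val-L-Leu-L-Lys p-nitroanilide (0.0031 M stock); A405 change over 1 min. IC50 read from % inhibition vs log[inhibitor], ≥4 concentrations, each ≥3 times. NA: ≥100 µM lowers activity ≤25%.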

Assay [2] concerns the target T2, Plasma kallikrein (Homo sapiens, UniProt P03952). Description: Inhibition of kallikrein with benzoyl-L-arginine ethyl ester as substrate; Not significantly active.
Assay [3] addresses T3, Serine protease 1 (Bos taurus, UniProt P00760).
T3 sequence (P00760 whole entry): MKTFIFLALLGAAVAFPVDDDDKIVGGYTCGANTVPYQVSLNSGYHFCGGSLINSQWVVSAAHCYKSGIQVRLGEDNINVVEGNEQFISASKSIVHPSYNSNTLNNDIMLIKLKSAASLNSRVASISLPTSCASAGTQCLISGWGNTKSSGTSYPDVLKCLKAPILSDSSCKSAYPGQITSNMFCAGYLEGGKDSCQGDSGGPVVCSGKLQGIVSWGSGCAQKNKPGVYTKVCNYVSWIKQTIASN
Description: Inhibition of trypsin with benzoyl-L-arginine ethyl ester as substrate; […].

Assay [4] addresses T4, Prothrombin (Bos taurus, UniProt P00735). Description: Inhibition of thrombin with benzoyl-Phe-Val-arginine- p-nitroanilide as substrate; Not significantly active. Put shortly:
(§2)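 Bovine plasma thrombin (19.7 NIH units/mL stock) in 0.01 M Tris pH 8.0, preincubated ± inhibitor 2.5 min at 37 °C. Benzoyl-Phe-Val-Arg p-nitroanilide (0.0005 M stock in 6.8% DMSO/buffer) initiated; A405 change over 1 min. Percent inhibition at ≥4 concentrations (≥3 repeats) plotted against log concentration for IC50.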

Assay [5] concerns the target T5, Cathepsin B (Bos taurus, UniProt P07688). Description: Inhibition of cathepsin B with Cbz-L-lysine-p-nitrophenyl ester as substrate. Put shortly: (§3)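 Bovine spleen cathepsin B stock (0.163 mg/mL) in 0.10 M sodium phosphate pH 6.0 with 0.10 mg/mL DTT. Diluted in 0.10 M phosphate pH 6.0, preincubated ± inhibitor 2.5 min at 30 °C. Started with Nα-Cbz-L-lysine p-nitrophenyl ester (0.0024 M stock); A405 change over 1 min. IC50 from % inhibition vs log[inhibitor], ≥4 concentrations in ≥3 repeats. NA means ≤25% activity loss at 100 µM or more.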

For assay [6], the target named is T3, Serine protease 1. The assay is described as follows: Inhibition of trypsin with benzoyl-L-arginine ethyl ester as substrate.
Assay [7] deals with T2, Plasma kallikrein. Description: Inhibition of kallikrein with benzoyl-L-arginine ethyl ester as substrate.
Assay [8] deals with T4, Prothrombin. Description: Inhibition of thrombin with benzoyl-Phe-Val-arginine- p-nitroanilide as substrate. The gist of the method:
as §2

The target in assay [9] is T1, Plasminogen. Description: Inhibition of plasmin with Val-L-Leu-L-lysine-p-nitroanilide as substrate. The gist of the method:
as §1

Assay [10] deals with T5, Cathepsin B. Description: Inhibition of cathepsin B with Cbz-L-lysine-p-nitrophenyl ester; Not significantly active. Put shortly: as §3

pIC50: −log10 of the molar value. Where a SMILES comes first, the peptide text is derived from it.

T2 sequence (P03952 20-390 limits assumed): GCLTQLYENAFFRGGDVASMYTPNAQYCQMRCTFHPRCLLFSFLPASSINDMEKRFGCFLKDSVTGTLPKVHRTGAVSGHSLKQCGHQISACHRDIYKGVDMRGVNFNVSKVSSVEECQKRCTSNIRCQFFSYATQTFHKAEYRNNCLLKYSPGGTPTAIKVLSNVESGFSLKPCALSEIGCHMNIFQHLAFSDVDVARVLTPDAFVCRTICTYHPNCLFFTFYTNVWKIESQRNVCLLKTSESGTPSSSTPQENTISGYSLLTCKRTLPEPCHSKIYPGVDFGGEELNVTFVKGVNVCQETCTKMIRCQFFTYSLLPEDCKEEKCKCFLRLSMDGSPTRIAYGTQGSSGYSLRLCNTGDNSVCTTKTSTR
T2 sequence (P03952 391-638 limits assumed): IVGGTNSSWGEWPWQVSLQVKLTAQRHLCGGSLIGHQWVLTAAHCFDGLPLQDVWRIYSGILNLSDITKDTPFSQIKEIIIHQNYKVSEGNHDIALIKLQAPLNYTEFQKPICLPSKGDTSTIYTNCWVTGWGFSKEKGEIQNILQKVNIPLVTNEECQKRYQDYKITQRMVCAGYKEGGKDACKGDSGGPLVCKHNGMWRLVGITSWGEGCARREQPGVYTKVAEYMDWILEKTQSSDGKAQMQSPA
T1 sequence (P06868 104-583 limits assumed): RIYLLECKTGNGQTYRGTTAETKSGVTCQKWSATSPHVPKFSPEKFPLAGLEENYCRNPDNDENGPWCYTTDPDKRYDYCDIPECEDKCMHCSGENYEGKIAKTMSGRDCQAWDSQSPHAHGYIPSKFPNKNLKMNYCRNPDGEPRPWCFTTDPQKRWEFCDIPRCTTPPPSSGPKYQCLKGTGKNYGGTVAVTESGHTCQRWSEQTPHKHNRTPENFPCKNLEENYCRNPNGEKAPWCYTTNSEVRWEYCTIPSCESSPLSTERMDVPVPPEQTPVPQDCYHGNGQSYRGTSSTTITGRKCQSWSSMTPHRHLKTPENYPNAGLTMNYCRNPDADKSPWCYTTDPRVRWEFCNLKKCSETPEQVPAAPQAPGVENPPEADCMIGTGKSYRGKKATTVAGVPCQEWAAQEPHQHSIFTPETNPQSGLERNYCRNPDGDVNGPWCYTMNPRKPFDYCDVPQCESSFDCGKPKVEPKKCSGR
T1 sequence (P06868 584-812 limits assumed): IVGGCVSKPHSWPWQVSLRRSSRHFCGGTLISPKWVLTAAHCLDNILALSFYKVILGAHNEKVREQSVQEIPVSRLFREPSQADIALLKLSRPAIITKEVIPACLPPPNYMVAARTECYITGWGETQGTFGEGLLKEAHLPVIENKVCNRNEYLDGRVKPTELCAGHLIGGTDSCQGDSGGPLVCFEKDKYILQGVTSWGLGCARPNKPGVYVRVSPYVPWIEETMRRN

For the compound `CC(=O)N[C@@H](CC(C)C)C(=O)N[C@@H](Cc1ccccc1)C(=O)N[C@H](C=O)CCCCN` (Ac-Leu-Phe-Lys-aldehyde), the IC50 entry at Plasminogen [1], at Plasma kallikrein [2], against Serine protease 1 [3] and at Prothrombin [4] was “Not Active” each time. For the same compound, the pIC50 (commonly −log10 of the IC50, conventionally taken in molar units) against Cathepsin B [5] is 7.00.

Regarding `CC[C@H](C)[C@H](NC(=O)[C@H](CC(C)C)NC(C)=O)C(=O)N[C@H](C=O)CCCN=C(N)N` (Ac-Leu-Ile-Arg-aldehyde), the pIC50 was 5.04 against Serine protease 1 [6]; 4.46 against Plasma kallikrein [7]; 4.74 at Prothrombin [8]; 6.82 at Cathepsin B [5]; 4.96 against Plasminogen [9].

Consider `CC[C@H](C)[C@H](NC(C)=O)C(=O)N[C@@H](CC(C)C)C(=O)N[C@H](C=O)CCCN=C(N)N` (Ac-Ile-Leu-Arg-aldehyde), for which the IC50 entry at Serine protease 1 [3] and at Cathepsin B [10] was “Not Active” each time. Also, the negative logarithm of the IC50 (pIC50) against Plasma kallikrein [7] was 4.27; against Prothrombin [8], 4.03; on Plasminogen [9] it was 4.17.

Regarding `CC(=O)N[C@@H](CC(C)C)C(=O)N[C@@H](Cc1ccccc1)C(=O)N[C@H](C=O)CCCN=C(N)N` (Ac-Leu-Phe-Arg-aldehyde), the IC50 result on Serine protease 1 [3] is listed as “Not Active”. The negative-log IC50 (pIC50) at Plasma kallikrein [7] was 4.39; against Prothrombin [8], 5.09; against Cathepsin B [5], 5.96; against Plasminogen [9] it was 5.44.

Regarding `CC(=O)N[C@@H](Cc1ccccc1)C(=O)N[C@H](C(=O)N[C@H](C=O)CCCN=C(N)N)C(C)C` (Ac-Phe-Val-Arg-aldehyde), the pIC50 against Serine protease 1 [6] was 4.92; against Plasma kallikrein [7], 4.55; against Prothrombin [8] it was 5.74; against Cathepsin B [5] it was 7.41; at Plasminogen [9] it was 5.66.

As for `CC(=O)N[C@@H](Cc1ccccc1)C(=O)N[C@@H](CC(C)C)C(=O)N[C@H](C=O)CCCCN` (Ac-Phe-Leu-Lys-aldehyde), the IC50 result at Plasminogen [1], against Plasma kallikrein [2], against Serine protease 1 [3] and on Prothrombin [4] was “Not Active” each time. Moreover, the negative-log IC50 (pIC50) against Cathepsin B [5] is 4.74.

As for `CC(=O)N[C@@H](CC(C)C)C(=O)N[C@@H](CC(C)C)C(=O)N[C@H](C=O)CCCCN` (Ac-Leu-Leu-Lys-aldehyde), the IC50 result at Plasma kallikrein [2], at Serine protease 1 [3] and against Prothrombin [4] was “Not Active” in each case. For the same compound, the pIC50 was 6.89 against Cathepsin B [5] and 4.74 on Plasminogen [9].

As to `CC(=O)N[C@@H](CC(C)C)C(=O)N[C@@H](Cc1ccc(O)cc1)C(=O)N[C@H](C=O)CCCN=C(N)N` (Ac-Leu-Tyr-Arg-aldehyde), the IC50 entry at Serine protease 1 [3] is on record as “Not Active”. The pIC50 against Plasma kallikrein [7] is 4.60; against Prothrombin [8] it was 4.18; against Cathepsin B [5], 5.80; against Plasminogen [9], 5.25.

For the compound `CC(=O)N[C@@H](CC(C)C)C(=O)N[C@H](C(=O)N[C@H](C=O)CCCN=C(N)N)C(C)C` (Ac-Leu-Val-Arg-aldehyde), the IC50 entry on Plasminogen [1], at Serine protease 1 [3] and on Prothrombin [4] was “Not Active” in each case. Besides, the values for the negative-log IC50 (pIC50) on Plasma kallikrein [7] and on Cathepsin B [5] were 4.80 and 3.89, respectively.

Take `CC(=O)N[C@@H](Cc1ccccc1)C(=O)N[C@@H](CC(C)C)C(=O)N[C@H](C=O)CCCN=C(N)N` (Ac-Phe-Leu-Arg-aldehyde): the negative logarithm of the IC50 (pIC50) was 4.43 on Serine protease 1 [6]; 4.80 against Plasma kallikrein [7]; 4.15 against Prothrombin [8]; 5.82 against Cathepsin B [5]; 5.11 against Plasminogen [9].

As to `CC(=O)N[C@@H](Cc1ccc(O)cc1)C(=O)N[C@@H](CC(C)C)C(=O)N[C@H](C=O)CCCN=C(N)N` (Ac-Tyr-Leu-Arg-aldehyde), the IC50 entry on Serine protease 1 [3] is “Not Active”. The negative-log IC50 (pIC50) against Plasma kallikrein [7] was 4.59; at Prothrombin [8] it was 4.46; against Cathepsin B [5], 4.66; against Plasminogen [9] it was 4.11.

Consider `CC(=O)N[C@H](C(=O)N[C@@H](CC(C)C)C(=O)N[C@H](C=O)CCCN=C(N)N)C(C)C` (Ac-Val-Leu-Arg-aldehyde), for which the pIC50 against Serine protease 1 [6] is 3.89; against Plasma kallikrein [7], 4.72; on Prothrombin [8], 3.77; on Cathepsin B [5], 4.00; against Plasminogen [9], 4.19.

Take `CC(=O)N[C@@H](CC(C)C)C(=O)N[C@H](C(=O)N[C@H](C=O)CCCCN)C(C)C` (Ac-Leu-Val-Lys-aldehyde): the IC50 result against Plasma kallikrein [2] is given as “Not Active”. For the same compound, the negative-log IC50 (pIC50) is 4.35 against Serine protease 1 [6], 3.85 on Prothrombin [8], 8.40 on Cathepsin B [5] and 4.89 at Plasminogen [9].

For `CC[C@H](C)[C@H](NC(C)=O)C(=O)N[C@@H](CC(C)C)C(=O)N[C@H](C=O)CCCCN` (Ac-Ile-Leu-Lys-aldehyde), the IC50 result against Plasma kallikrein [2], against Serine protease 1 [3] and on Prothrombin [4] was “Not Active” in each case. The negative logarithm of the IC50 (pIC50) against Cathepsin B [5] was 5.70; at Plasminogen [9] it was 4.77.

Consider `CC(=O)N[C@@H](CC(C)C)C(=O)N[C@@H](CC(C)C)C(=O)N[C@H](C=O)CCCNC(=N)N` [LEUPEPTIN], for which the negative-log IC50 (pIC50) is 5.09 on Serine protease 1 [6]; 4.40 against Plasma kallikrein [7]; 4.92 at Prothrombin [8]; 6.51 against Cathepsin B [5]; 5.43 against Plasminogen [9].

With `CC(=O)N[C@H](C(=O)N[C@@H](CC(C)C)C(=O)N[C@H](C=O)CCCCN)C(C)C` (Ac-Val-Leu-Lys-aldehyde), the IC50 result against Plasminogen [1], at Plasma kallikrein [2], against Serine protease 1 [3] and against Prothrombin [4] was “Not Active” each time. Also, the negative logarithm of the IC50 (pIC50) against Cathepsin B [5] was 4.55.

Values taken from ChEMBL document CHEMBL1126640, “Inhibition studies of some serine and thiol proteinases by new leupeptin analogues” (J Med Chem, 1993).
